For assay [1], the target named is Dual specificity protein phosphatase 3 (Homo sapiens, UniProt P51452). As to the kind of experiment: Compound was evaluated for the inhibition constant against dual specificity phosphatase VHR. The essentials:
(§1)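 pNPP hydrolysis in pH 7.0 buffer of 50 mM 3,3-dimethylglutarate, 1 mM EDTA, ionic strength 0.15 M with NaCl. Reaction started with enzyme and stopped after 2–3 min with 1 N NaOH. Nonenzymatic substrate hydrolysis subtracted via an enzyme-free control. Initial rates taken at eight pNPP levels (0.2–5 Km) at each of three fixed inhibitor concentrations to obtain the inhibition constant.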

Assay [2] concerns the target T1, Tyrosine-protein phosphatase non-receptor type 1 (Homo sapiens, UniProt P18031).
T1 sequence (P18031 whole entry): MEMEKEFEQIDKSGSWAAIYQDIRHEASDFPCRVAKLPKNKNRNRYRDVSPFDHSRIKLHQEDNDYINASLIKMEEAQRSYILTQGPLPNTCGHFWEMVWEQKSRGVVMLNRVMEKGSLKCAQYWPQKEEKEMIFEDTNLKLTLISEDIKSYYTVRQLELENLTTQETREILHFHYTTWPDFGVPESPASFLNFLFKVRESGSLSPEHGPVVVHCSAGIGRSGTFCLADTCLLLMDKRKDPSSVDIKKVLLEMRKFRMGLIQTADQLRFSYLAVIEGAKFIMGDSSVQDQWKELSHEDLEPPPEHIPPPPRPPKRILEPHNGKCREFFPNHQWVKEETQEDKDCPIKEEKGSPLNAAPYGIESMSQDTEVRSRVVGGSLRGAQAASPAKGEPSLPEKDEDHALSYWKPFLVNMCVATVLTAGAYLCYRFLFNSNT
As to the kind of experiment: Compound was evaluated for the inhibition constant against Protein-tyrosine phosphatase (PTP1B ). The essentials: as §1

Dual specificity protein phosphatase 3, sequence (P51452 whole entry): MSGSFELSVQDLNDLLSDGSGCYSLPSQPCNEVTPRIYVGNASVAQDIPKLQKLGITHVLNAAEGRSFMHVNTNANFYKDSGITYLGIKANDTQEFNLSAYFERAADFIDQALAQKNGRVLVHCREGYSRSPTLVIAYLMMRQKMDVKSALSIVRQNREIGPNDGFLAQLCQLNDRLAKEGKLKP

Regarding `O=P(O)(O)COc1ccc(Cc2ccc(O)cc2)cc1`, the Ki in assay [1] is 1300 µM; in assay [2], 47 µM.

As to `O=P(O)(O)COc1cccc2c1ccc1ccccc12`, the Ki in assay [1] was 570 µM; in assay [2], 410 µM.

With `O=P(O)(O)COc1cccc2ccccc12`, the figures for the Ki in assay [1] and in assay [2] were 4800 µM and 1300 µM, respectively.

With `O=C(O)Cc1ccc(OCP(=O)(O)O)cc1`, the values for the Ki in assay [1] and in assay [2] were 2600 µM and 1100 µM, respectively.

Regarding `O=P(O)(O)COc1ccc2ccccc2c1`, the results for the Ki in assay [1] and in assay [2] were 5700 µM and 1300 µM, respectively.

Consider `O=P(O)(O)COc1ccccc1` [PHENOXYMETHYLPHOSPHONATE], for which the Ki in assay [1] was determined as 26000 µM; in assay [2], 3300 µM.

The term Ki denotes the dissociation constant of the complex between target and ligand, obtained from inhibition or displacement. Lower therefore signals a stronger hold on the target.

Values taken from ChEMBL document CHEMBL1133075, “Synthesis and characterization of a novel class of protein tyrosine phosphatase inhibitors” (Bioorg Med Chem Lett, 2000).
